Data: ChEMBL document CHEMBL1154279, “Cytotoxic compounds from the stems of Cinnamomum tenuifolium” (J Nat Prod, 2009)

Legend:
DU-145 = assay: Cytotoxicity against human DU145 cells after 72 hrs by XTT assay; format: functional, cell-based; conditions: DU-145, 24 h, in the assay text read “after 24 hrs” for “after 72 hrs”
LNCaP = assay: Cytotoxicity against human LNCAP cells after 72 hrs by XTT assay; format: functional, cell-based; conditions: 24 h, in the assay text read “after 24 hrs” for “after 72 hrs”
Method in brief: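 Prostate cancer cells in RPMI-1640 with 10% FBS, 37 °C, 5% CO2, grown to 70–80% confluence and treated at 0.1–100 µM for 24, 48 and 72 h. XTT labeling for 4 h at 37 °C, absorbance 450 nm (reference 650 nm) against control wells. IC50 derived from the mean of eight wells; taxol and cisplatin served as positive controls.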

Row | Structure (SMILES) | IC50 (DU-145) [µM] | IC50 (LNCaP) [µM]
1 | C=C1C=C(C(CCCCCCCCCCCCCCCCCCC)OC)C(=O)O1 (centres undefined) [TENUIFOLIDE B] | 246 | 22.2
2 | COc1ccc2c(c1)CC=C(CO)c1cc3c(cc1-2)OCO3 [TENUIFOLIN] | > 500 | 223
